# Compounds with a hit are over-represented: about 2.1% of the library has one in this group of screens.
# ZTA counter: ZTA (EBV) inhibition in EBNA-1 counter-screen | 0.15% of 320,000 active | P03206 | AID 2234 | ZTA-DNA binding, fluorescence polarization | inhibition, % at 11 µM; in the data active = inhibition above about 33%
# EBNA-1 inh: EBNA-1 DNA-binding inhibitors, primary screen, biochemical, fluorescence polarization; 0.34% of 300,000 active; AID 1950, 2009; inhibition, % at 14.8 µM; in the data active = inhibition above about 28%
# PABP1 MLLE inh: inhibitors of PABP1 MLLE–PAM2 peptide binding, primary screen, biochemical, fluorescence polarization, FITC-PAM2, GST-MLLE | 0.36% of 360,000 active | inhibition, % at 20 µM | AID 588489, 2011 | Polyadenylate-binding protein 1 (Homo sapiens), P11940; in the data active = inhibition above about 35%, passing the limit was not always enough;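 also: plate controls were DMSO wells with GST-MLLE for no effect and wells lacking GST-MLLE protein for full effect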
# Target sequence (P11940 whole entry, looked up): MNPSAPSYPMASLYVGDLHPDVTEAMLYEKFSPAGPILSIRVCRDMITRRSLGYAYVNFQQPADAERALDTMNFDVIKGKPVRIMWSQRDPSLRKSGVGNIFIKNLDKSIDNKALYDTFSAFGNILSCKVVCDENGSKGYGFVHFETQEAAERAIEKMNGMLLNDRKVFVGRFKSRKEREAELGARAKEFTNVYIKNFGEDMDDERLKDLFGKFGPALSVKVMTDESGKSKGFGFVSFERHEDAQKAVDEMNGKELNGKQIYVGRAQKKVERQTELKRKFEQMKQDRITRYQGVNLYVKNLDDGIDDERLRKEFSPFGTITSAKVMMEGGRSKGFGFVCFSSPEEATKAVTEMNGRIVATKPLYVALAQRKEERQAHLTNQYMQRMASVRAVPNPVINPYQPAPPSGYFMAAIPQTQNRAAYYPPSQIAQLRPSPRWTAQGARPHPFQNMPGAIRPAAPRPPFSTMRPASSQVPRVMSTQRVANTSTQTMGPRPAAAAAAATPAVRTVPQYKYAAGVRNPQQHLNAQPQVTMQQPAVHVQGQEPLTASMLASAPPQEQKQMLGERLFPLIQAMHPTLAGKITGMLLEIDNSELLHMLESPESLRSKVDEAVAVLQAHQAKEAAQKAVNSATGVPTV
# PABP polyA inh: PABP poly(A) RNA binding inhibitors, primary screen, biochemical, fluorescence polarization, uHTS | 1% of 290,000 active | Polyadenylate-binding protein 1 (Homo sapiens), P11940 | inhibition, % at 35 µM;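 also: calls also rest on retests at 20 µM and on dose response follow-up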
# eIF4H FP inh: human eIF4H binding inhibitors, primary screen, translation initiation inhibitor project, biochemical, uHTS, fluorescence polarization | Eukaryotic translation initiation factor 4H (Homo sapiens), Q15056 | eIF4H fluorescence polarization binding assay | inhibition, % at 35 µM | 0.94% of 290,000 active | AID 2012, 2009;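 also: calls also rest on retests at 20 µM and on dose response follow-up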
# NS3 helicase inh: inhibitors of HCV NS3 helicase, primary screen, biochemical, Cy5 molecular beacon fluorescence. 0.56% of 290,000 active. inhibition, % at 10.9 µM. AID 1800, 2009. NS3 helicase DNA unwinding. Hepatitis C virus NS3 helicase;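 active = inhibition above the mean of all tested compounds plus 3 SD, set per campaign, cut at about 35% in these data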;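 also: 0% = DMSO wells and 100% = thioflavine S control wells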
#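 System: Hepatitis C virus NS3 helicase domain fragment enzyme | Reagent: Annealed dual-labelled DNA beacon duplex, ATP-started | Compound dosing: 10.9 µM single point, 0.8% DMSO | Incubation: 1 h reaction at 25 °C, ATP-initiated | Technique: Cy5 fluorescence | Evaluation: Percent inhibition from t60/t0 fluorescence ratio | Benchmarks: Low DMSO, high thioflavine S at 110 µM | Replication: Singlicate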
# * hit, by the source's call; ? = inconclusive; . = no result shown; + = active, no number. Unless noted, no rule for the calls is given here.
SMILES,ZTA counter,EBNA-1 inh,PABP1 MLLE inh,PABP polyA inh,eIF4H FP inh,NS3 helicase inh
O=C(Nc1ccccc1N1CCCC1)c1cc2ccccc2o1,-8.8,7.6,40.7*,16.7,8.7,-4.8
Cc1ccc(F)cc1CNC(=O)C1CCC(=O)N(CCCN2CCCC2=O)C1 (stereo not given),9.3,2.9,1.3,11.0,-2.0,-11.2
COCCN(C(=S)Nc1ccc(C)cc1)C(C)c1cccnc1 (stereo not given),2.9,-1.0,-15.6,-9.2,8.0,-6.5
COc1ccccc1OCC(=O)Sc1ccc(C)cc1,-6.9,-7.5,36.4*,69.4,-12.6,1.7
CCOc1cc(S(=O)(=O)NCCN2CCOCC2)c(C)cc1C,7.5,-6.7,-5.0,0.0,-6.1,8.5
Cn1cccc1CC(=O)N/N=C/c1ccc(Cl)cc1,16.4,4.8,-1.1,10.1,-9.1,-0.4
CCOC(=O)c1c(/N=C/N(C)C)sc(/C=N/Nc2ccccc2)c1-c1ccccc1Cl,-0.1,-5.0,-23.2,94.8*,-9.1,-3.6
CN1CCCCCC1C(=O)N1CCC(N2CCC(C(=O)N3CCOCC3)CC2)CC1 (stereo not given),-13.2,-10.1,14.8,25.1,0.5,-0.9
CCOC(=O)c1c(NC(=O)C2CCCCC2C(=O)O)sc2c1CCCCC2 (stereo not given),-11.6,1.9,5.0,20.6,5.3,27.0
Cc1ccc(NC2OC(C(O)CO)C(O)C2O)cc1[N+](=O)[O-] (stereo not given),9.6,2.9,-1.4,47.6,93.3*,7.0
FC(F)(F)c1ccc(N2CCN(c3cc(-c4ccccc4)nc4ncnn34)CC2)nc1,-15.5,4.2,11.2,-0.5,-1.7,-5.5
CCOCCCn1c(=NC(=O)c2cccs2)c(C#N)cc2c(=O)n3cccc(C)c3nc21,-12.0,-18.3,124.0,33.5*,54.8,1.3
COc1ccc(C2C3=C(CCCC3=O)Nc3nc(SCc4ccccc4)nn32)cc1OC (stereo not given),-20.6,-1.9,-11.2,-2.7,4.6,3.3
COCCNC(=S)N/N=C(\C)c1ccccc1O,16.4,8.6,43.6*,1.8,6.5,-2.5
O=C(NC(=S)Nc1ccccc1C(=O)O)c1cncc(Br)c1,-1.4,6.7,20.0,10.3,-15.3,4.2
CC1CCN(c2nc3c(c(=O)[nH]c(=O)n3C)n2CC(C)CSc2nnnn2-c2ccccc2)CC1 (stereo not given),-6.6,3.1,-7.8,69.0*,5.3,0.7
O=C(NCC1CCCO1)C(c1cccs1)N(Cc1ccccc1)C(=O)c1ccc(-c2ccccc2)[nH]1 (stereo not given),-16.0,6.6,-19.7,4.4,-11.1,-14.3
Cc1cc(C(=O)CSc2nc(N)cc(N)n2)c(C)n1C1CC1,5.3,0.9,0.5,-9.4,81.0*,11.4
Cc1ccc2c(CN3CCCc4ccccc43)cc(=O)oc2c1C,-0.6,6.2,-24.9,75.7*,34.2*,0.3
Cc1cc(S(=O)(=O)N2CCN(c3ccccc3F)CC2)ccc1-n1cnnn1,15.1,12.8,1.8,-13.2,-16.5,-4.3
CO/N=C\Cc1oc(=O)c(NC(=O)c2ccccc2)cc1C(=O)OC,6.8,-4.8,-1.4,107.8*,80.8*,2.8
CN1C2C=C3C(C#N)=C(N)C(C#N)(C#N)[C@@H](c4ccsc4)[C@@H]3C1CC2 (stereo not given in full),9.1,-9.7,.,63.0*,65.6*,0.8
Cc1ccc(N2CCN(C(=O)c3cc(-c4ccc(F)cc4)[nH]c3C)CC2C)cc1 (stereo not given),.,.,-14.5,25.1*,?,-32.1
Cc1cc([N+](=O)[O-])nn1CC(=O)N/N=C/c1ccccc1F,1.4,14.8,-1.5,+,58.3*,-9.0
Cc1cccn2c(=O)c(/C=C(\C#N)S(=O)(=O)c3ccccc3)c(N3CCN(Cc4ccccc4)CC3)nc12,9.6,7.0,21.0,59.1*,77.9*,-2.4
SMILES,ZTA counter,EBNA-1 inh,PABP1 MLLE inh,PABP polyA inh,eIF4H FP inh,NS3 helicase inh
O=C(Nc1ccc(Cl)cc1)C(Cl)C(=O)c1ccccc1 (stereo not given),13.8,6.9,32.5,-2.9,-16.9,4.8
O=C(CCS(=O)(=O)c1ccc(Br)cc1)NCCc1ccccc1,11.6,-0.9,2.1,24.1,82.2,7.8
Cc1ccc(/C=C/C(=O)NCc2ccco2)o1,-9.5,9.0,.,+,?,6.8
CC1(C)OC(=O)C(=C2CCCN2)C(=O)O1,-2.5,6.9,12.2,59.8*,+,-0.1
COc1cc(C2C(C#N)=C(N)Oc3cc(C)oc(=O)c32)cc(OC)c1OC (stereo not given),3.9,2.9,5.2,-0.9,7.7,-1.0
Cc1ccccc1NC1=C/C(=N\S(=O)(=O)c2ccc(C(=O)O)cc2)c2ccccc2C1=O,57.4*,-8.6,6.2,6.2,5.3,7.1
O=C(O)c1cccc(NC(=O)c2ccc3c(c2)C(=O)N(Cc2ccco2)C3=O)c1,-1.7,0.3,6.0,48.7,62.3*,9.7
O=c1oc2ccc3ccccc3c2cc1-c1nnc(-c2ccccc2)o1,17.1,1.9,0.0,9.4,10.7,-6.3
CC1=CC(C)C2(COC(c3ccc[n+](C)c3)OC2)C(C)C1 (stereo not given),.,.,-133.7,58.7*,-2.5,-7.8
Cc1ccc(C(=O)Nc2ccccc2N2CCCC2)cc1,-3.4,8.4,-0.9,83.2*,82.6*,8.1
COc1nc(-c2ccccc2)cc(-c2ccccc2)n1,2.2,-0.3,-13.0,84.3*,+,-2.1
Cc1c(CCC(=O)NCCCCCC(=O)O)c(=O)oc2cc3occ(-c4ccccc4)c3cc12,.,.,12.3,49.2*,72.1*,35.1
O=C1CCCC(=O)C1CS(=O)(=O)c1ccccc1,-4.7,-26.0,52.2*,7.4,-7.6,0.1
Cn1c(=O)[nH]c2c(nc(-c3ccc(Cl)cc3)n2C)c1=O,-0.4,-8.7,12.4,32.9,61.1,-9.5
CCCCCCC(=O)N(O)C1CC(=O)N(c2ccc(C)cc2)C1=O (stereo not given),9.3,-2.5,44.4*,-12.6,-9.3,19.3
CNC(=S)NC12CC3CC(CC(C3)C1)C2,1.2,-1.3,8.3,6.4,0.8,2.5
C/C(=N\NC(=S)Nc1cccc(C)c1)c1ccccc1,7.9,-2.0,39.6*,3.3,3.5,-5.2
CCC(C)[C@H]1CNC(=S)N1CCC12CC3CC(CC(C3)C1)C2 (stereo not given in full),-5.4,9.7,-131.7,7.0,-7.8,.
O=C(/C=C/c1ccco1)NCc1ccco1,5.3,-6.7,-10.7,59.6*,86.2*,29.5
O=C(O)CN1C(=O)/C(=C\c2cc([N+](=O)[O-])ccc2OCc2ccccc2Cl)SC1=S,21.2,13.9,22.8,70.8*,44.6*,7.0
Cc1ccn2c(-c3csc(NCc4ccccc4)n3)c(C)nc2c1,-5.9,1.6,-7.4,-2.6,4.5,-9.2
COc1ccc(C(=O)CC(=O)C(=O)Nc2cc(C)ccc2C)cc1,7.4,5.0,7.3,-3.0,3.3,30.1

# Screens as filed in PubChem BioAssay.
